Common to all, as to assay type: functional
For test [1], the system named is Staphylococcus aureus. In words: Antibacterial activity against methicillin-sensitive Staphylococcus aureus by broth liquid microdilution method. The essentials: (§1)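 Isolates were identified on an automated MicroScan WalkAway 96 system. Susceptibility was tested by broth microdilution following CLSI guidelines. MIC was taken as the lowest concentration giving complete inhibition of bacterial growth. S. aureus ATCC 29213 served as the control strain.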

Another test relates to Enterococcus faecalis. In words: Antibacterial activity against linezolid-resistant Enterococcus faecalis by broth liquid microdilution method. The essentials:
as §1
On the technique in general: In broth dilution the organism is exposed to a series of concentrations in liquid medium.

Test [2] deals with Staphylococcus aureus. The test can be described thus: Antibacterial activity against Staphylococcus aureus ATCC 29213 by broth liquid microdilution method. The essentials:
as §1

The next test has as its system Enterococcus faecium. In words: Antibacterial activity against vancomycin-resistant Enterococcus faecium by broth liquid microdilution method. An outline of the steps:
as §1

Test [3] has as its system Staphylococcus aureus. In words: Antibacterial activity against methicillin-resistant Staphylococcus aureus by broth liquid microdilution method. An outline of the steps: as §1

≈ marks a conversion by molar mass, not a printed value. A value given as a limit tells only on which side of the number the result lay.

Turning to `CC(=O)NC[C@H]1CN(c2ccc(-c3ccc(/C=N/N4CCN(C(=O)OC(C)(C)C)CC4)cc3)c(F)c2)C(=O)O1`, the MIC in the test on Staphylococcus aureus [1], in the test on Enterococcus faecalis, in the test on Staphylococcus aureus [2] and against Enterococcus faecium was > 2 µg/mL in each case.

With `CC(=O)NC[C@H]1CN(c2ccc(-c3ccc(/C=N/N4CCOCC4)cc3)c(F)c2)C(=O)O1`, the minimal inhibitory concentration (MIC) in the test with Staphylococcus aureus [1] amounted to 0.25 µg/mL (≈ 0.568 µM); against Enterococcus faecalis, 0.25 µg/mL (≈ 0.568 µM); against Staphylococcus aureus [3], 0.25 µg/mL (≈ 0.568 µM); in the test on Staphylococcus aureus [2], 0.5 µg/mL (≈ 1.14 µM); against Enterococcus faecium, 0.5 µg/mL (≈ 1.14 µM).

Consider `CC(=O)NC[C@H]1CN(c2ccc(-c3ccc(/C=N/N4CCN(C(=O)c5ccncc5)CC4)cc3)c(F)c2)C(=O)O1`, for which the MIC was determined as 0.125 µg/mL (≈ 0.23 µM) in the test on Staphylococcus aureus [1]; 0.25 µg/mL (≈ 0.459 µM) with Enterococcus faecalis; 0.25 µg/mL (≈ 0.459 µM) in the test with Staphylococcus aureus [3]; 0.25 µg/mL (≈ 0.459 µM) against Staphylococcus aureus [2]; 0.25 µg/mL (≈ 0.459 µM) in the test with Enterococcus faecium.

Consider `CC(=O)NC[C@H]1CN(c2ccc(-c3ccc(/C=N/N4CCN(C(=O)c5ccc(Br)cc5)CC4)cc3)c(F)c2)C(=O)O1`, for which the MIC in the test on Staphylococcus aureus [1], against Enterococcus faecalis, with Staphylococcus aureus [3], against Staphylococcus aureus [2] and against Enterococcus faecium was 0.125 µg/mL (≈ 0.201 µM) each time.

As to `C=CCN1CCN(/N=C/c2ccc(-c3ccc(N4C[C@H](CNC(C)=O)OC4=O)cc3F)cc2)CC1`, the MIC against Staphylococcus aureus [1] worked out at 0.125 µg/mL (≈ 0.261 µM); with Enterococcus faecalis it was 0.125 µg/mL (≈ 0.261 µM); against Staphylococcus aureus [3] it was 0.125 µg/mL (≈ 0.261 µM); with Staphylococcus aureus [2], 0.5 µg/mL (≈ 1.04 µM); against Enterococcus faecium, 0.125 µg/mL (≈ 0.261 µM).

As for `CC(=O)NC[C@H]1CN(c2ccc(-c3ccc(/C=N/N4CCS(=O)(=O)CC4)cc3)c(F)c2)C(=O)O1`, the MIC in the test with Staphylococcus aureus [1], with Enterococcus faecalis, in the test with Staphylococcus aureus [3], in the test with Staphylococcus aureus [2] and against Enterococcus faecium was 0.25 µg/mL (≈ 0.512 µM) each time.

As for `CC(=O)NC[C@H]1CN(c2ccc(-c3ccc(/C=N/N4CCN(C(=O)c5ccccn5)CC4)cc3)c(F)c2)C(=O)O1`, the MIC in the test with Staphylococcus aureus [1], against Enterococcus faecalis, against Staphylococcus aureus [3], in the test on Staphylococcus aureus [2] and against Enterococcus faecium was 0.125 µg/mL (≈ 0.23 µM) throughout.

For `CC(=O)NC[C@H]1CN(c2ccc(-c3ccc(/C=N/N4CCN(C(=O)c5ccccc5)CC4)cc3)c(F)c2)C(=O)O1`, the MIC came out at 0.125 µg/mL (≈ 0.23 µM) in the test with Staphylococcus aureus [1]; 0.25 µg/mL (≈ 0.46 µM) against Enterococcus faecalis; 0.25 µg/mL (≈ 0.46 µM) against Staphylococcus aureus [3]; 0.25 µg/mL (≈ 0.46 µM) with Staphylococcus aureus [2]; 0.25 µg/mL (≈ 0.46 µM) against Enterococcus faecium.

Take `COc1ccc(C(=O)N2CCN(/N=C/c3ccc(-c4ccc(N5C[C@H](CNC(C)=O)OC5=O)cc4F)cc3)CC2)cc1`: the MIC against Staphylococcus aureus [1], in the test with Enterococcus faecalis, with Staphylococcus aureus [3], against Staphylococcus aureus [2] and against Enterococcus faecium was 0.125 µg/mL (≈ 0.218 µM) throughout.

As for `COC(=O)N1CCN(/N=C/c2ccc(-c3ccc(N4C[C@H](CNC(C)=O)OC4=O)cc3F)cc2)CC1`, the MIC against Staphylococcus aureus [1], in the test on Enterococcus faecalis, with Staphylococcus aureus [3], against Staphylococcus aureus [2] and in the test with Enterococcus faecium was 0.125 µg/mL (≈ 0.251 µM) in each case.

For `CC(=O)NC[C@H]1CN(c2ccc(-c3ccc(/C=N/N4CCN(C(=O)C(F)(F)F)CC4)cc3)c(F)c2)C(=O)O1`, the MIC with Staphylococcus aureus [1], with Enterococcus faecalis, in the test on Staphylococcus aureus [3], against Staphylococcus aureus [2] and against Enterococcus faecium was 0.125 µg/mL (≈ 0.233 µM) throughout.

In the case of `CC(=O)NC[C@H]1CN(c2ccc(-c3ccc(/C=N/N4CCN(S(C)(=O)=O)CC4)cc3)c(F)c2)C(=O)O1`, the MIC was found to be 1 µg/mL (≈ 1.93 µM) against Staphylococcus aureus [1]; 0.5 µg/mL (≈ 0.966 µM) with Enterococcus faecalis; 0.5 µg/mL (≈ 0.966 µM) against Staphylococcus aureus [3]; 1 µg/mL (≈ 1.93 µM) against Staphylococcus aureus [2]; 2 µg/mL (≈ 3.86 µM) with Enterococcus faecium.

As for `CC(=O)NC[C@H]1CN(c2ccc(-c3ccc(/C=N/N4CCN(C(C)=O)CC4)cc3)c(F)c2)C(=O)O1`, the MIC in the test with Staphylococcus aureus [1] worked out at 0.125 µg/mL (≈ 0.26 µM); against Enterococcus faecalis it was 0.25 µg/mL (≈ 0.519 µM); against Staphylococcus aureus [3], 0.25 µg/mL (≈ 0.519 µM); in the test on Staphylococcus aureus [2], 0.25 µg/mL (≈ 0.519 µM); in the test with Enterococcus faecium, 0.5 µg/mL (≈ 1.04 µM).

Consider `COc1cccc(C(=O)N2CCN(/N=C/c3ccc(-c4ccc(N5C[C@H](CNC(C)=O)OC5=O)cc4F)cc3)CC2)c1`, for which the MIC in the test with Staphylococcus aureus [1] is 0.25 µg/mL (≈ 0.436 µM); against Enterococcus faecalis, 1 µg/mL (≈ 1.74 µM); against Staphylococcus aureus [3] it was 0.25 µg/mL (≈ 0.436 µM); in the test with Staphylococcus aureus [2], 0.25 µg/mL (≈ 0.436 µM); in the test with Enterococcus faecium, 1 µg/mL (≈ 1.74 µM).

On to `CC(=O)NC[C@H]1CN(c2ccc(-c3ccc(/C=N/N4CCCCC4)cc3)c(F)c2)C(=O)O1`, for which the MIC with Staphylococcus aureus [1] is 0.25 µg/mL (≈ 0.57 µM); in the test with Enterococcus faecalis it was 0.25 µg/mL (≈ 0.57 µM); with Staphylococcus aureus [3], 0.25 µg/mL (≈ 0.57 µM); in the test with Staphylococcus aureus [2], 0.25 µg/mL (≈ 0.57 µM); against Enterococcus faecium, 0.5 µg/mL (≈ 1.14 µM).

With `CC(=O)NC[C@H]1CN(c2ccc(-c3ccc(/C=N/N4CCN(C(=O)c5cccnc5)CC4)cc3)c(F)c2)C(=O)O1`, the MIC with Staphylococcus aureus [1], in the test on Enterococcus faecalis, against Staphylococcus aureus [3], in the test on Staphylococcus aureus [2] and against Enterococcus faecium was 0.125 µg/mL (≈ 0.23 µM) each time.

On to `CC(=O)NC[C@H]1CN(c2ccc(-c3ccc(/C=N/N4CCN(C(=O)c5ccc(Cl)cc5)CC4)cc3)c(F)c2)C(=O)O1`, for which the MIC was found to be 0.0675 µg/mL (≈ 0.117 µM) in the test on Staphylococcus aureus [1]; 0.25 µg/mL (≈ 0.432 µM) with Enterococcus faecalis; 0.0675 µg/mL (≈ 0.117 µM) against Staphylococcus aureus [3]; 0.0675 µg/mL (≈ 0.117 µM) in the test with Staphylococcus aureus [2]; 0.25 µg/mL (≈ 0.432 µM) in the test with Enterococcus faecium.

As for `C#CCN1CCN(/N=C/c2ccc(-c3ccc(N4C[C@H](CNC(C)=O)OC4=O)cc3F)cc2)CC1`, the minimum inhibitory concentration (MIC) in the test with Staphylococcus aureus [1], with Enterococcus faecalis, against Staphylococcus aureus [3], against Staphylococcus aureus [2] and in the test on Enterococcus faecium was 0.125 µg/mL (≈ 0.262 µM) throughout.

Take `CC(=O)NC[C@H]1CN(c2ccc(-c3ccc(/C=N/N4CCN(C(=O)c5ccco5)CC4)cc3)c(F)c2)C(=O)O1`: the MIC came to 0.125 µg/mL (≈ 0.234 µM) in the test with Staphylococcus aureus [1]; 0.25 µg/mL (≈ 0.469 µM) against Enterococcus faecalis; 0.25 µg/mL (≈ 0.469 µM) with Staphylococcus aureus [3]; 0.25 µg/mL (≈ 0.469 µM) against Staphylococcus aureus [2]; 0.25 µg/mL (≈ 0.469 µM) with Enterococcus faecium.

Consider `CC(=O)NC[C@H]1CN(c2ccc(-c3ccc(/C=N/N4CCN(C(=O)c5cnccn5)CC4)cc3)c(F)c2)C(=O)O1`, for which the MIC against Staphylococcus aureus [1], against Enterococcus faecalis, in the test on Staphylococcus aureus [3], against Staphylococcus aureus [2] and with Enterococcus faecium was 0.125 µg/mL (≈ 0.229 µM) each time.

With `CC(=O)NC[C@H]1CN(c2ccc(-c3ccc(/C=N/N4CCN(C(=O)N(C)C)CC4)cc3)c(F)c2)C(=O)O1`, the MIC was found to be 0.0675 µg/mL (≈ 0.132 µM) against Staphylococcus aureus [1]; 0.25 µg/mL (≈ 0.49 µM) against Enterococcus faecalis; 0.0675 µg/mL (≈ 0.132 µM) against Staphylococcus aureus [3]; 0.0675 µg/mL (≈ 0.132 µM) in the test on Staphylococcus aureus [2]; 0.25 µg/mL (≈ 0.49 µM) against Enterococcus faecium.

For the compound `CC(=O)NC[C@H]1CN(c2ccc(-c3ccc(/C=N/N4CCN(C(=O)c5ccc(C(F)(F)F)cc5)CC4)cc3)c(F)c2)C(=O)O1`, the MIC against Staphylococcus aureus [1], in the test on Enterococcus faecalis, against Staphylococcus aureus [3], against Staphylococcus aureus [2] and against Enterococcus faecium was 0.125 µg/mL (≈ 0.204 µM) in each case.

Regarding `CC(=O)NC[C@H]1CN(c2ccc(-c3ccc(/C=N/N4CCN(C(=O)c5cccs5)CC4)cc3)c(F)c2)C(=O)O1`, the MIC with Staphylococcus aureus [1] amounted to 0.25 µg/mL (≈ 0.455 µM); against Enterococcus faecalis, 0.5 µg/mL (≈ 0.91 µM); against Staphylococcus aureus [3] it was 0.25 µg/mL (≈ 0.455 µM); against Staphylococcus aureus [2], 0.125 µg/mL (≈ 0.227 µM); in the test on Enterococcus faecium it was 0.5 µg/mL (≈ 0.91 µM).

Regarding `CC(=O)NC[C@H]1CN(c2ccc(-c3ccc(/C=N/N4CCN(Cc5ccccc5)CC4)cc3)c(F)c2)C(=O)O1`, the MIC against Staphylococcus aureus [1], in the test on Enterococcus faecalis, with Staphylococcus aureus [3], against Staphylococcus aureus [2] and in the test with Enterococcus faecium was 0.125 µg/mL (≈ 0.236 µM) each time.

With `CCC(=O)N1CCN(/N=C/c2ccc(-c3ccc(N4C[C@H](CNC(C)=O)OC4=O)cc3F)cc2)CC1`, the MIC in the test with Staphylococcus aureus [1], against Enterococcus faecalis, in the test with Staphylococcus aureus [3], in the test on Staphylococcus aureus [2] and in the test with Enterococcus faecium was 0.125 µg/mL (≈ 0.252 µM) in each case.

`COc1ccccc1C(=O)N1CCN(/N=C/c2ccc(-c3ccc(N4C[C@H](CNC(C)=O)OC4=O)cc3F)cc2)CC1`: the minimal inhibitory concentration (MIC) turned out to be 0.0675 µg/mL (≈ 0.118 µM) in the test with Staphylococcus aureus [1]; 0.125 µg/mL (≈ 0.218 µM) against Enterococcus faecalis; 0.125 µg/mL (≈ 0.218 µM) in the test on Staphylococcus aureus [3]; 0.5 µg/mL (≈ 0.872 µM) against Staphylococcus aureus [2]; 0.125 µg/mL (≈ 0.218 µM) against Enterococcus faecium.

Regarding `CC(=O)NC[C@H]1CN(c2ccc(-c3ccc(/C=N/N4CCN(C(=O)CN)CC4)cc3)c(F)c2)C(=O)O1`, the MIC in the test on Staphylococcus aureus [1] turned out to be 0.25 µg/mL (≈ 0.503 µM); in the test on Enterococcus faecalis, 0.5 µg/mL (≈ 1.01 µM); against Staphylococcus aureus [3] it was 0.25 µg/mL (≈ 0.503 µM); with Staphylococcus aureus [2] it was 0.125 µg/mL (≈ 0.252 µM); in the test on Enterococcus faecium, 0.5 µg/mL (≈ 1.01 µM).

Regarding `CC(=O)NC[C@H]1CN(c2ccc(-c3ccc(CNCc4cnn[nH]4)cc3)c(F)c2)C(=O)O1` [RADEZOLID], the MIC with Staphylococcus aureus [1], with Enterococcus faecalis, against Staphylococcus aureus [3], in the test with Staphylococcus aureus [2] and against Enterococcus faecium was 0.5 µg/mL (≈ 1.14 µM) in each case.

In general, MIC refers to the lowest concentration that inhibits growth of the organism. A higher MIC goes with a less susceptible organism.

For the origin of these results see ChEMBL document CHEMBL4265926, “Synthesis and antibacterial activity evaluation of novel biaryloxazolidinone analogues containing a hydrazone moiety as promising antibacterial agents” (Eur J Med Chem, 2018).
